Test [1] addresses Protein farnesyltransferase (Homo sapiens, UniProt P49354+P49356). The test is described as follows: Inhibition of [3H]FPP incorporation into recombinant human K-Ras by Farnesyltransferase. Type of test: protein-complex assay. Put shortly:
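FTase-catalyzed incorporation of [³H]FPP into recombinant human K-Ras protein. IC50 is the compound concentration giving 50% inhibition of that incorporation.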

Test [2] concerns Mus musculus. The test can be described thus: Tumor growth inhibition against subcutaneously injected H-ras-Rat1 cells in female nude mice after continuous infusion of 14 mg/kg/day. Type of test: functional. The note with it: route subcutaneous. The procedure, abridged: (§1)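 Female nude mice were injected subcutaneously with H- or K-ras-transformed RAT1 cells. Treatment began 24 h later with vehicle (50% DMSO/water) or compound, n = 8–10, for about 14 days. Dosing was once-daily subcutaneous injection or continuous sc infusion by implanted Alzet osmotic pump. Tumor growth inhibition is relative to vehicle controls.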

Test [3] has as its system Rat1. The test is described as follows: Inhibition of anchorage-independent growth by 90% in human H-ras-transformed RAT1 cells in soft agar. The class given is functional. The note with it: Rattus norvegicus. Put shortly:
(§2)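 RAT1 cells transformed with human H- or K-ras were suspended in soft agar to measure colony formation. IC90 is the concentration inhibiting anchorage-independent growth by 90% relative to vehicle-treated control. Values are reported as ranges.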

For test [4], the system named is Rat1. The test is described as follows: Inhibition of anchorage independent growth of H-ras-transformed RAT1 cells on poly(HEMA) coated microtiter plate. Type of test: functional, cell-based. Conditions: Rattus norvegicus. The procedure, abridged: (§3)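 Anchorage-independent growth assay: cells grown on poly(HEMA)-coated microtiter plates. IC50 is the compound concentration that inhibits 50% of cell growth.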

The test system of another test is DLD-1. The test is described as follows: Concentration required to inhibit growth of human tumor DLD1 cell line on poly(HEMA) coated microtiter plate. Type of test: functional, cell-based. The procedure, abridged:
as §3

Another test deals with MCF7. The test is described as follows: Concentration required to inhibit growth of human tumor MCF-7 cells line on poly(HEMA) coated microtiter plate. Type of test: functional, cell-based. Put shortly: as §3
For test [5], the system named is Rat1. The test can be described thus: Inhibition of anchorage-independent growth by 90% in human K-ras-transformed RAT1 cells in soft agar. The class given is functional. Conditions: Rattus norvegicus. The procedure, abridged:
as §2

Test [6] deals with Mus musculus. The test is described as follows: Tumor growth inhibition against subcutaneously injected H-ras Rat1 cells in female nude mice after continuous infusion of 1.4 mg/kg/day. Type of test: functional. The note with it: route subcutaneous. The procedure, abridged: as §1
Test [7] has as its target Geranylgeranyl transferase type I (Homo sapiens, UniProt P49354+P53609). The test is described as follows: Inhibition of [3H]GGPP incorporation into recombinant human RhoA by Geranylgeranyl transferase type I. The class given is protein-complex assay. Put shortly:
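GGTase I-catalyzed incorporation of [³H]GGPP into recombinant human RhoA protein. IC50 is the concentration giving 50% inhibition.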

The subject of test [8] is Rat1. The test is described as follows: Highest concentration compatible with 80% cell survival in cultured RAT1 cells. Conditions: Rattus norvegicus. The class given is functional. Put shortly: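 Normal RAT1 cells in culture, with viability read by MTT staining. The value is the highest compound concentration compatible with 80% cell survival.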
For test [9], the system named is Rat1. The test is described as follows: Inhibition of anchorage-independent growth by 90% of human K-ras-transformed RAT1 cells in soft agar. Type of test: functional. The note with it: Rattus norvegicus. The procedure, abridged:
as §2

Structures are written as SMILES. pIC50: −log10 of the molar value. Where “and” joins values, the source holds several entries; their conditions need not be identical. Identical values can stand only once.

Turning to `CCCC[C@H]1CN(C(=O)c2cccc3ccccc23)CCN1Cc1cncn1Cc1ccccc1`, the pIC50 in test [1] was 6.31.
Regarding `CCCC[C@H]1CN(C(=O)c2cccc3ccccc23)CCN1Cc1c[nH]cn1`, the pIC50 in [1] was 5.14.
In the case of `C[C@@H]1CN(c2cccc(Cl)c2)C(=O)CN1Cc1cncn1Cc1ccc(C#N)cc1`, the pIC50 in test [1] was 7.10.
Consider `CCCC[C@H]1CN(c2cccc(Cl)c2)C(=O)CN1Cc1cncn1Cc1ccc(C#N)cc1`, for which the pIC50 in [1] was 9.96.
As to `CCS(=O)(=O)C[C@@H]1CN(c2cccc(Cl)c2)C(=O)CN1Cc1cncn1Cc1ccc(C#N)cc1`, the Tumor growth inhibition in the test with Mus musculus [2] was 100% and 60%; in the test on Mus musculus [6] it was 73%. Moreover, the pIC50 in [1] is 9.74; in the test with Rat1 [4], 8.10; in the test on DLD-1, 5.82; in the test on MCF7, 8.30; in [7] it was less than 4.00. Further, the results for the IC90 in the test with Rat1 [3] and in the test on Rat1 [5] were 30 nM and 1000 nM, respectively. Moreover, the IC20 in the test on Rat1 [8] was greater than 100 µM.
Take `CCCC[C@H]1CN(c2cccc(C)c2C)C(=O)CN1Cc1cncn1Cc1ccc(C#N)cc1`: the figures for the pIC50 (in test [1]; in the test with Rat1 [4]; in test [7]) were 9.36, 7.55 and 5.00, respectively. Moreover, the 90% effect concentration (IC90) in the test with Rat1 [3] stood at 100 nM; in the test on Rat1 [9], 2500 nM. In addition, in the test with Rat1 [8], the IC20 stood at 25 µM.
Regarding `CCCC[C@H]1CN(C(=O)c2cccc3ccccc23)CCN1Cc1cncn1Cc1ccc(C#N)cc1`, in test [1], the pIC50 was 7.68.
On to `C[C@H]1CN(c2cccc(Cl)c2)C(=O)CN1Cc1cncn1Cc1ccc(C#N)cc1`, for which the pIC50 in test [1] was 8.05.
Still for that read-out and setting: under `CCCC[C@H]1CN(C(=O)c2cccc3ccccc23)CCN1C[C@@H](N)S` stands 9.00.

The pIC50 is the IC50 on a negative log10 scale, so that one unit is a factor of ten. A word on the IC90: it is the point of the concentration-response curve where the effect stands at 90%. A low value points to greater potency. Broadly, the IC20 is the concentration at which the effect reaches the 20% level. A higher IC20 goes with a need for much substance.

Source of the values: ChEMBL document CHEMBL1132387, “N-arylpiperazinone inhibitors of farnesyltransferase: discovery and biological activity” (J Med Chem, 1999).
